Data published in ChEMBL document CHEMBL3044969, “Syntheses and biological activities of dihydro-5,6-dehydrokawain derivatives” (1996).
The source made the active and inactive calls. No cut-off for these calls is given here.

Columns and labels:
Athelia rolfsii [1] = test: Antifungal activity against Athelia rolfsii assessed as growth inhibition at 100 ppm by agar dilution method relative to control; type: functional; details: Agroathelia rolfsii; read-out: GI
Outline: (§1)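 Pythium sp. and Corticium rolfsii were each grown on potato dextrose agar (1.5% agar) for 5 days at 27°C before testing. Growth inhibition was measured by agar dilution, following a previously reported method.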

Coptotermes formosanus [2] = test: Insecticidal activity against Coptotermes formosanus assessed as increase in mortality at 1 mg/filter paper measured for 14 days relative to control; type: functional
Outline: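 The termite assay was run in three replicates, which were combined into a mean. Mortality is given as a percentage relative to the untreated control termite group.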

Athelia rolfsii [3] = test: Antifungal activity against Athelia rolfsii assessed as growth inhibition at 1000 ppm by agar dilution method relative to control; type: functional; details: Agroathelia rolfsii; read-out: GI; outline: as §1
Pythium [4] = test: Antifungal activity against Pythium sp. assessed as growth inhibition at 1000 ppm by agar dilution method relative to control; type: functional; details: read-out: GI; outline: as §1
Pythium [5] = test: Antifungal activity against Pythium sp. assessed as growth inhibition at 100 ppm by agar dilution method relative to control; type: functional; details: read-out: GI; outline: as §1
Coptotermes formosanus [6] = test: Insecticidal activity against Coptotermes formosanus assessed as increase in mortality at 0.1 to 1 mg/filter paper measured for 14 days; type: functional, organism-based
Outline: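 Termite mortality was counted in three replicates and the replicates were combined into a mean. Mortality is given as a percentage relative to an untreated control group of termites.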

SMILES | inhibition of growth at 100 ppm (Athelia rolfsii [1]) [%] | mortality (Coptotermes formosanus [2]) [%] | inhibition of growth at 1000 ppm (Athelia rolfsii [3]) [%] | inhibition of growth at 1000 ppm (Pythium [4]) [%] | inhibition of growth at 100 ppm (Pythium [5]) [%] | Activity (Coptotermes formosanus [6])
CCOP(=S)(OCC)Oc1cc(CCc2ccccc2)oc(=O)c1 | 57 | 50 | 66 | 44 | 18 | 
O=c1cc(O)cc(CCc2ccccc2)o1 | 44 |  | 100 | 100 | 22 | inactive
COP(=S)(OC)Oc1cc(CCc2ccccc2)oc(=O)c1 | 91 | 93 | 98 | 88 | 50 | 
COc1cc(CCc2ccccc2)oc(=O)c1 [DIHYDRO-5,6-DEHYDROKAWAIN] | 64 |  | 96 | 94 | 72 | inactive
COc1cc(/C=C/c2ccccc2)oc(=O)c1 [DESMETHOXYYANGONIN] | 0 |  | 54 | 86 | 42 | 
